# Experimental data published in ChEMBL document CHEMBL1145012, “New benzo[h][1,6]naphthyridine and azepino[3,2-c]quinoline derivatives as selective antagonists of 5-HT4 receptors: binding profile and pharmacological characterization” (J Med Chem, 2003).
# pIC50, pKi: −log10 of the molar value.
# Legend:
# [1] = biological target: 5-hydroxytryptamine receptor 4 (Cavia porcellus) (UniProt O70528); assay: Ability to displace [3H]GR-113808 from 5-hydroxytryptamine 4 receptor at concentration of 10e-8 M in guinea pig
# Procedure, shortened: (§1)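 Guinea pig striatal membranes (males, 220–224 g) in 50 mM HEPES pH 7.4, incubated in duplicate at 37 °C for 30 min with 0.6 nM [3H]GR 113808. Filtration on polyethylenimine-soaked GF/B filters. Nonspecific binding with 10 μM 5-HT. Screened as percent inhibition at 10⁻⁶ and 10⁻⁸ M; Ki derived for compounds giving over 40% inhibition at 10⁻⁸ M.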
# [2] = biological target: 5-hydroxytryptamine receptor 4 (Cavia porcellus) (UniProt O70528); assay: Ability to displace [3H]GR-113808 from 5-hydroxytryptamine 4 receptor at concentration of 10e-6 M in guinea pig; procedure, shortened: as §1
# [3] = biological target: 5-hydroxytryptamine receptor 4 (Cavia porcellus, UniProt O70528); assay: Ability to displace [3H]GR-113808 from 5-hydroxytryptamine 4 receptor; procedure, shortened: as §1
# Mus musculus [4] = assay: Antinociceptive activity in the mouse writhing test after intraperitoneal dose of 0.01 mg/kg; format: functional
# Procedure, shortened: (§2)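 Male OF1 mice (20–24 g), groups of eight. Compounds in saline given ip (10 mL/kg) 15 min before ip 0.6% aqueous acetic acid (10 mL/kg). Stretches per animal counted over 10 min, starting 10 min after acid. Stretch defined as back arching, pelvic rotation and hind limb extension. Data are mean ± SEM; ANOVA then Fisher PLSD.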
# Mus musculus [5] = assay: Antinociceptive activity in the mouse writhing test after intraperitoneal dose of 0.1 mg/kg; format: functional; procedure, shortened: as §2
# Mus musculus [6] = assay: Antinociceptive activity in the mouse writhing test after intraperitoneal dose of 1 mg/kg; format: functional; procedure, shortened: as §2
# Mus musculus [7] = assay: Antinociceptive activity in the mouse writhing test before administration of the compound; format: functional; procedure, shortened: as §2
# Mus musculus [8] = assay: Antinociceptive activity in the mouse writhing test after intraperitoneal dose of 30 mg/kg; format: functional; procedure, shortened: as §2
# Mus musculus [9] = assay: Antinociceptive activity in the mouse writhing test after intraperitoneal dose of 5 mg/kg; format: functional; procedure, shortened: as §2
# [10] = biological target: Histamine H1 receptor (Homo sapiens) (UniProt P35367); assay: Ability to displace [3H]-mepyramine from histamine H1 receptor at concentration of 10e-5 M
# [11] = Ability to recaprure NAD using [3H]nisoxetine at concentration of 10e-5 M
# [12] = biological target: 5-hydroxytryptamine receptor 2C (Homo sapiens, UniProt P28335); assay: Ability to displace [3H]mesulergine from 5-hydroxytryptamine 2C receptor
# [13] = biological target: Histamine H2 receptor (Rattus norvegicus) (UniProt P25102); assay: Ability to displace [3H]tiotidine from histamine-H2 receptor at concentration of 10e-7 M
# [14] = biological target: Sodium-dependent dopamine transporter (Rattus norvegicus) (UniProt P23977); assay: Ability to recapture DA by displace [3H]GBR-12935 from dopamine transporter at concentration of 10e-5 M
# [15] = biological target: Beta-1 adrenergic receptor (Homo sapiens) (UniProt P08588); assay: Ability to displace [3H]CGP-12177 from Beta-1 adrenergic receptor at concentration of 10e-5 M
# [16] = Lethal dose of the compound; format: ADME
# Procedure, shortened: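 Male OF1 mice (20–24 g), in groups of four, received graded ip doses (12.5, 25, 50 mg/kg) in saline (10 mL/kg).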
# [17] = biological target: 5-hydroxytryptamine receptor 1A (Mus musculus, UniProt Q64264); assay: Ability to displace [3H]8-OH-DPAT from 5-hydroxytryptamine 1A receptor
# [18] = biological target: 5-hydroxytryptamine receptor 7 (Homo sapiens) (UniProt P34969); assay: Ability to displace [125I]LSD […] from 5-hydroxytryptamine 7 receptor at concentration of 10e-6 M
# [19] = biological target: 5-hydroxytryptamine receptor 2B (Homo sapiens, UniProt P41595); assay: Ability to displace [3H]5-HT from 5-hydroxytryptamine 2B receptor
# D(1A) dopamine receptor = D(1A) dopamine receptor (Mus musculus, UniProt Q61616); assay: Ability to displace [3H]SCH-23390 from Dopamine receptor D1
# Mus musculus [20] = assay: Compound was tested at subtoxic doses of 12.5-25-50 mg/kg in mice; Symptoms are Hypoactivity,relaxation,Passivity.; format: ADME, organism-based; conditions: in vivo
# Vasopressin V1b receptor = Vasopressin V1b receptor (Rattus norvegicus, UniProt P48974); assay: Ability to displace [3H]AVP from vasopressin V1 receptor
# [21] = biological target: Beta-1 adrenergic receptor (Homo sapiens) (UniProt P08588); assay: Ability to displace [3H]CGP-12177 from Beta-1 adrenergic receptor at concentration of 10e-7 M
# [22] = biological target: Sodium-dependent serotonin transporter (Homo sapiens) (UniProt P31645); assay: Ability to recapture 5-HT by displace [3H]paroxetine at serotonin transporter at concentration of 10e-7 M
# D(2) dopamine receptor = D(2) dopamine receptor (Homo sapiens, UniProt P14416); assay: Ability to displace [3H]YM-0915 from Dopamine receptor D2
# Mus musculus [23] = assay: Antinociceptive activity in the mouse writhing test after intraperitoneal dose of 0.1 mg/kg; p<0.05.; format: functional; procedure, shortened: as §2
# [24] = biological target: Sodium-dependent serotonin transporter (Homo sapiens) (UniProt P31645); assay: Ability to recapture 5-HT by displacing [3H]paroxetine at serotonin transporter at concentration of 10e-5 M
# [25] = biological target: Beta-2 adrenergic receptor (Homo sapiens) (UniProt P07550); assay: Ability to displace [3H]CGP-12177 from Beta-2 adrenergic receptor at concentration of 10e-7 M
# Vasopressin V2 receptor = Vasopressin V2 receptor (Sus scrofa, UniProt P32307); assay: Ability to displace [3H]AVP from Vasopressin V2 receptor
# [26] = biological target: 5-hydroxytryptamine receptor 2A (Homo sapiens, UniProt P28223); assay: Ability to displace [3H]-ketanserin from 5-hydroxytryptamine 2A receptor
# [27] = biological target: 5-hydroxytryptamine receptor 7 (Homo sapiens) (UniProt P34969); assay: Ability to displace [125I]LSD […] from 5-hydroxytryptamine 7 receptor at concentration of 10e-8 M
# [28] = biological target: Histamine H1 receptor (Homo sapiens) (UniProt P35367); assay: Ability to displace [3H]mepyramine from histamine H1 receptor at concentration of 10e-7 M
# [29] = biological target: 5-hydroxytryptamine receptor 4 (Mus musculus, UniProt P97288); assay: Ability to displace [3H]GR-113808 from mouse 5-hydroxytryptamine 4 receptor in COS7 cells; format: cell-based, COS-7
# Mus musculus [30] = assay: Antinociceptive activity in the mouse writhing test after intraperitoneal dose of 1 mg/kg; p<0.01; format: functional; procedure, shortened: as §2
# [31] = biological target: Sodium-dependent dopamine transporter (Rattus norvegicus) (UniProt P23977); assay: Ability to recapture DA by displace [3H]GBR-12935 from dopamine transporter at concentration of 10e-7 M
# Mus musculus [32] = assay: Compound was tested at toxic doses of 12.5-25-50 mg/kg in mice; Convulsions.; format: ADME, organism-based; conditions: in vivo
# [33] = biological target: Beta-2 adrenergic receptor (Homo sapiens) (UniProt P07550); assay: Ability to displace [3H]-CGP-12,177 from adrenergic Beta-2 adrenergic receptor at concentration of 10e-5 M
# [34] = biological target: Histamine H2 receptor (Rattus norvegicus) (UniProt P25102); assay: Ability to displace [3H]tiotidine from histamine-H2 receptor at concentration of 10e-5 M
# [35] = Ability to recaprure NAD using [3H]-nisoxatine at concentration of 10e-7 M
# [36] = biological target: 5-hydroxytryptamine receptor 6 (Homo sapiens) (UniProt P50406); assay: Ability to displace [125I]LSD […] from 5-hydroxytryptamine 6 receptor at concentration of 10e-8 M
# [37] = biological target: 5-hydroxytryptamine receptor 6 (Homo sapiens) (UniProt P50406); assay: Ability to displace [125I]LSD […] from 5-hydroxytryptamine 6 receptor at concentration of 10e-6 M
# Mus musculus [38] = assay: Compound was tested at subtoxic dose of 25 mg/kg in mice; Symptoms are hyperactivity, irritability, stereotypy.; format: ADME, organism-based; set-up: dose 25 mg/kg; conditions: in vivo
# Sequence of 5-hydroxytryptamine receptor 4 (Cavia porcellus) (O70528 whole entry): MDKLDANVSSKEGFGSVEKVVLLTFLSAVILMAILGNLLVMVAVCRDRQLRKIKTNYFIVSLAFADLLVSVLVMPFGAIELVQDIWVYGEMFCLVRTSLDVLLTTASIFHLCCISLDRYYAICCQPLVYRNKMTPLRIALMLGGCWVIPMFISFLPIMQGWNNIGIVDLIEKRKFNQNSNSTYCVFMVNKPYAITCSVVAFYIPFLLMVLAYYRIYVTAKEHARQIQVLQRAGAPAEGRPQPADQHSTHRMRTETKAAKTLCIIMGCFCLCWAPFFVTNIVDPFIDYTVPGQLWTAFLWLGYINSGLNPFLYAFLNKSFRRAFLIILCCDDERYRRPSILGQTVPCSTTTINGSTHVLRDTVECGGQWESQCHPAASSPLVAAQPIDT
# Sequence of 5-hydroxytryptamine receptor 4 (Cavia porcellus, UniProt O70528) (O70528 whole entry): as above
# Sequence of 5-hydroxytryptamine receptor 7 (Homo sapiens) (P34969 whole entry): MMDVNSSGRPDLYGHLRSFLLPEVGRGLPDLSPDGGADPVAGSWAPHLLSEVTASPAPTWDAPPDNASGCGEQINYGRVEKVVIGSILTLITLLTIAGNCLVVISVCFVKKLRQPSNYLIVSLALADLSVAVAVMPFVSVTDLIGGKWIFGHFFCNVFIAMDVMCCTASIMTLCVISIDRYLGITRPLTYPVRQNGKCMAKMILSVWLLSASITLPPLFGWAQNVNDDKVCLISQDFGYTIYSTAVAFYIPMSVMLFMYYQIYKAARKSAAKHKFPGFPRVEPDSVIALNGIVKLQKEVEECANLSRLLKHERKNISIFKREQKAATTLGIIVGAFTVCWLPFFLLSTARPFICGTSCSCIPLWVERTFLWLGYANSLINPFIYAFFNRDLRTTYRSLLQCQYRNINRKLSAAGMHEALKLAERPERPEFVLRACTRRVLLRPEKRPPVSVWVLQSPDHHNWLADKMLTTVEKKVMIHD
# Sequence of Beta-2 adrenergic receptor (Homo sapiens) (P07550 whole entry, looked up): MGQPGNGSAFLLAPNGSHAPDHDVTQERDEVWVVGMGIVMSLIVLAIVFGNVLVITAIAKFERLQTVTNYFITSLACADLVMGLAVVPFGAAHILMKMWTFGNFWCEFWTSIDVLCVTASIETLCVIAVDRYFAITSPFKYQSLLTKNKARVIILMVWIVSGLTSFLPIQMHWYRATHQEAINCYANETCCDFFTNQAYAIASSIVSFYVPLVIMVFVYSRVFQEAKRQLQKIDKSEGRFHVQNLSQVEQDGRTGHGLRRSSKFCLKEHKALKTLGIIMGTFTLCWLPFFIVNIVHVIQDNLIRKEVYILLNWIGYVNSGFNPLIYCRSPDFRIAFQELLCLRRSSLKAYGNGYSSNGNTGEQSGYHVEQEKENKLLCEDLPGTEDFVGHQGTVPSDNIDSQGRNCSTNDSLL
# Sequence of Beta-1 adrenergic receptor (Homo sapiens) (P08588 whole entry, looked up): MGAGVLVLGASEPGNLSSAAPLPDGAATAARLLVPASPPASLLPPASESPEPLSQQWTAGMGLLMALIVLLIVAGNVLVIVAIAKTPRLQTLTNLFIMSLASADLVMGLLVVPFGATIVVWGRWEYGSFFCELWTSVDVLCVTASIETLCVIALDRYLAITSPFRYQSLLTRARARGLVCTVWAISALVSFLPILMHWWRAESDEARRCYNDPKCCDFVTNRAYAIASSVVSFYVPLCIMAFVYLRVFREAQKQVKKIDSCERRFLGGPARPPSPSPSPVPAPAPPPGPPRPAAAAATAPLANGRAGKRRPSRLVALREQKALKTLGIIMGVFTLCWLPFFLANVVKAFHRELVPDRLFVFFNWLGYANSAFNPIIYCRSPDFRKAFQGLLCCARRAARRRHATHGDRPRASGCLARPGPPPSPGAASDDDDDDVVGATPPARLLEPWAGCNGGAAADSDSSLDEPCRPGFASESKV
# Sequence of Sodium-dependent serotonin transporter (Homo sapiens) (P31645 whole entry, looked up): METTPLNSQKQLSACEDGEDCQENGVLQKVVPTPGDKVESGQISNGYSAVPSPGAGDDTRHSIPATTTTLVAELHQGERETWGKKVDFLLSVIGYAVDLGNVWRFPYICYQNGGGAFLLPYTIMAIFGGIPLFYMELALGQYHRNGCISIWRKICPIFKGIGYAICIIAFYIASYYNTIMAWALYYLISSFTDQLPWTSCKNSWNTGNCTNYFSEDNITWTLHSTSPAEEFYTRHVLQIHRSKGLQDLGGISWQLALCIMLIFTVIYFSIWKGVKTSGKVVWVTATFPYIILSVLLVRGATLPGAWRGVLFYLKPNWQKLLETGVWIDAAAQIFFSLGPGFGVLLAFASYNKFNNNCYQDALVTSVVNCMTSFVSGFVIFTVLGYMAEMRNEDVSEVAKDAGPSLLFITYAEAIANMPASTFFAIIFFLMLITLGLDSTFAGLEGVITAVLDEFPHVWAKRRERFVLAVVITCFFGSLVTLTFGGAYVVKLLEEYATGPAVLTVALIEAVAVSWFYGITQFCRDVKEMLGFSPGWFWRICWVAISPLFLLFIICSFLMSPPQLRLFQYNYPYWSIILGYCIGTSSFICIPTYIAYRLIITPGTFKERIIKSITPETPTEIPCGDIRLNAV
# Sequence of Histamine H1 receptor (Homo sapiens) (P35367 whole entry): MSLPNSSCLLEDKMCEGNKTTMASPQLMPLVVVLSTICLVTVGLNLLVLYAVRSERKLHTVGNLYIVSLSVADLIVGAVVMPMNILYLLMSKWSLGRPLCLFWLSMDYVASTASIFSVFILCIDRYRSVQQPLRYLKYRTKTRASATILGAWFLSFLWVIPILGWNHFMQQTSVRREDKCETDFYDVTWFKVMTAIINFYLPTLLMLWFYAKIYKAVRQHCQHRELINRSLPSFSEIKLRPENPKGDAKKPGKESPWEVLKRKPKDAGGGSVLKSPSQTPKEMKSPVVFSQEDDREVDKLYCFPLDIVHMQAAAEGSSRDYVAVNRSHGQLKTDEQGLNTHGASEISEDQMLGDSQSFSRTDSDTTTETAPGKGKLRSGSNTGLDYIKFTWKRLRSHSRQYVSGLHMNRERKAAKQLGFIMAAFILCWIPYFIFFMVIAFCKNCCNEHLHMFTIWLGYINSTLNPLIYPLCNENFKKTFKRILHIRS
# Sequence of Sodium-dependent dopamine transporter (Rattus norvegicus) (P23977 whole entry): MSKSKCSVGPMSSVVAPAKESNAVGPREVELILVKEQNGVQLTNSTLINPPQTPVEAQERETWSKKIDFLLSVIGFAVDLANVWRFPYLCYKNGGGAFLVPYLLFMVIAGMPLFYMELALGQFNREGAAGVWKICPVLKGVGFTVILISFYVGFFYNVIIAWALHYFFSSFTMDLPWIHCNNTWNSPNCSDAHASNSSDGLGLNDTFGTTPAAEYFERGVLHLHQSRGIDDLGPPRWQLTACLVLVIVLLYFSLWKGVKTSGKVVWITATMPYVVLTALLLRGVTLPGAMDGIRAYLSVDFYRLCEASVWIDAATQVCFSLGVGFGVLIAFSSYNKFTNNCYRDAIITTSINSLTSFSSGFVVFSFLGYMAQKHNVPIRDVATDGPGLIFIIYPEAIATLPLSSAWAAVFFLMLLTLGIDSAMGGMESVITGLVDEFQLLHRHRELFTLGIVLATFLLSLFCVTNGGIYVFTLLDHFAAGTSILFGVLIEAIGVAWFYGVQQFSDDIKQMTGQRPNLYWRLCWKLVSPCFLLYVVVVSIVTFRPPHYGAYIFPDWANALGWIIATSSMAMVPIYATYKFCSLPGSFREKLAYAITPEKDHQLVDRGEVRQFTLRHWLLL
# Sequence of 5-hydroxytryptamine receptor 6 (Homo sapiens) (P50406 whole entry): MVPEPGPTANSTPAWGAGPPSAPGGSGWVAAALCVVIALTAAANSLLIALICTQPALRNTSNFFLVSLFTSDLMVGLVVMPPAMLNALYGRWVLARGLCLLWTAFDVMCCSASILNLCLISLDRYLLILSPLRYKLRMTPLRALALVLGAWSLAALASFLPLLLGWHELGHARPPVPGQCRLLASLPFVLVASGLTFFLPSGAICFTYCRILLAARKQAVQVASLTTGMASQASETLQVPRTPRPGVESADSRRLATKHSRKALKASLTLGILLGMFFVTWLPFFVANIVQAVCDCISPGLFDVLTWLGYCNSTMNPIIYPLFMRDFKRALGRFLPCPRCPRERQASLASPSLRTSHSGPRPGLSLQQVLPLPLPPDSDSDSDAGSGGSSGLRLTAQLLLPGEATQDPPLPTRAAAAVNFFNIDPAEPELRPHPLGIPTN
# Sequence of Histamine H2 receptor (Rattus norvegicus) (P25102 whole entry): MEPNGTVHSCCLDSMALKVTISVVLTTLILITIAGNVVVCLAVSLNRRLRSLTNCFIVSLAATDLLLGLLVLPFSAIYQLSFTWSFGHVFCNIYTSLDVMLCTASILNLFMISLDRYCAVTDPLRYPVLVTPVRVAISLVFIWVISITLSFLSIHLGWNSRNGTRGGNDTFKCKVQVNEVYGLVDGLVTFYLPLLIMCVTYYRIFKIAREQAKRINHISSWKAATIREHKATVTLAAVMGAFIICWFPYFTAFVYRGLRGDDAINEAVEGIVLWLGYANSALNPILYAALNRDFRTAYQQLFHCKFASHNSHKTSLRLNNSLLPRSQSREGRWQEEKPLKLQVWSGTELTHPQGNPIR
# Sequence of 5-hydroxytryptamine receptor 2B (P41595 whole entry): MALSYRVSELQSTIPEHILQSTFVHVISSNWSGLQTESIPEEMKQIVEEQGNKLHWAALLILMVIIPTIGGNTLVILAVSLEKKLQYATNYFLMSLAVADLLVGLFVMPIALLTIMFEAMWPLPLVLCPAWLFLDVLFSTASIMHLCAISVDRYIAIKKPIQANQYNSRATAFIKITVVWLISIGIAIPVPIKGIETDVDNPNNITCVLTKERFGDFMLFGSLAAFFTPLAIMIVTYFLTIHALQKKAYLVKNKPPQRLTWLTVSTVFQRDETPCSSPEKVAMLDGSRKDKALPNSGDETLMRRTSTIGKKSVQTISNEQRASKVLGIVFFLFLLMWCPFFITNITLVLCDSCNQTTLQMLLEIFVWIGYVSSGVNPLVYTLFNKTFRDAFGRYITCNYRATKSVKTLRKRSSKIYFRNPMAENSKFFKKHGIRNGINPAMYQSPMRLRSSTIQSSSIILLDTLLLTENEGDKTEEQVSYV
smiles,measurement,setting,value
CCN1CCC(COc2nc3ccccc3c3c2CCCN3)CC1,inhibition,[1],55%
same,inhibition,[2],100%
same,pKi,[3],7.88
COc1[nH]c2ccc(F)cc2c1C(=O)OCC1CCN(CCNS(C)(=O)=O)CC1,Stretches,Mus musculus [4],16.5
same,Stretches,Mus musculus [5],11.5
same,Stretches,Mus musculus [6],11.2
same,Stretches,Mus musculus [7],20
CCCCN1CCC(COc2nc3ccc(Cl)cc3c3c2CCCCN3)CC1,inhibition,[1],0%
same,inhibition,[2],92%
C#CCN1CCC(COc2nc3ccccc3c3c2CCCN3)CC1,inhibition,[1],15%
same,inhibition,[2],100%
CCCN1CCC(COc2nc3ccccc3c3c2CCCCN3)CC1,inhibition,[1],55%
same,inhibition,[2],100%
same,pKi,[3],7.90
CCN1CCC(COc2nc3ccccc3c3c2CCCCN3)CC1,inhibition,[1],51%
same,inhibition,[2],100%
same,pKi,[3],7.97
CC(=O)Oc1ccccc1C(=O)O [ASPIRIN],Stretches,Mus musculus [8],8.7
same,Stretches,Mus musculus [7],25.8
CCCCN1CCC(COc2nc3ccccc3c3c2CCCN3)CC1,inhibition,[1],77%
same,inhibition,[2],100%
same,pKi,[3],8.00
CCCN1CCC(COc2nc3ccc(Cl)cc3c3c2CCCN3)CC1,inhibition,[1],0%
same,inhibition,[2],100%
CCCCN1CCC(COc2nc3ccccc3c3c2CCCCN3)CC1,inhibition,[1],44%
same,inhibition,[2],100%
same,pKi,[3],7.79
C=CCN1CCC(COc2nc3ccccc3c3c2CCCN3)CC1,inhibition,[1],31%
same,inhibition,[2],100%
CCCN1CCC(COc2nc3ccc(Cl)cc3c3c2CCCCN3)CC1,inhibition,[1],5%
same,inhibition,[2],91%
Cn1cc(C(=O)OCC2CCN(CCNS(C)(=O)=O)CC2)c2ccccc21,Stretches,Mus musculus [4],18.2
same,Stretches,Mus musculus [5],12.8
same,Stretches,Mus musculus [6],12.3
same,Stretches,Mus musculus [7],21.8
CCCCCN1CCC(COc2nc3ccccc3c3c2CCCCN3)CC1,inhibition,[1],0%
same,inhibition,[2],100%
CCCCN1CCC(COc2nc3ccc(Cl)cc3c3c2CCCN3)CC1,inhibition,[1],2%
same,inhibition,[2],100%
CN1C(C(=O)Nc2ccccn2)=C(O)c2ccccc2S1(=O)=O [PIROXICAM],Stretches,Mus musculus [9],2.4
same,Stretches,Mus musculus [7],24.6
c1ccc2c3c(c(OCC4CCNCC4)nc2c1)CCCN3,inhibition,[1],24%
same,inhibition,[2],96%
CCCN1CCC(COc2nc3ccccc3c3c2CCCN3)CC1,inhibition,[10],91%
same,inhibition,[11],23%
same,pIC50,[12],5.47
same,inhibition,[13],0%
same,inhibition,[14],61%
same,inhibition,[15],39%
same,LD50,[16],37.5 mg/kg
same,pIC50,[17],5.04
same,Stretches,Mus musculus [4],19
same,inhibition,[18],36%
same,pIC50,[19],6.70
same,pIC50,D(1A) dopamine receptor,< 4.00
same,inhibition,[1],70%
same,Symptoms,Mus musculus [20],Active
same,pIC50,Vasopressin V1b receptor,5.49
same,inhibition,[21],0%
same,inhibition,[22],0%
same,pIC50,D(2) dopamine receptor,5.47
same,Stretches,Mus musculus [23],13.8
same,inhibition,[24],79%
same,Stretches,Mus musculus [7],24.6
same,inhibition,[25],0%
same,pIC50,Vasopressin V2 receptor,4.96
same,pIC50,[26],5.30
same,inhibition,[27],20%
same,inhibition,[2],100%
same,inhibition,[28],0%
same,pIC50,[29],9.25
same,Stretches,Mus musculus [30],12.5
same,inhibition,[31],13%
same,pKi,[3],8.54
same,Symptoms,Mus musculus [32],Active
same,inhibition,[33],70%
same,inhibition,[34],75%
same,inhibition,[35],17%
same,inhibition,[36],0%
same,inhibition,[37],12%
CN1CCC(COc2nc3ccccc3c3c2CCCN3)CC1,inhibition,[1],52%
same,inhibition,[2],100%
same,pKi,[3],7.10
CCCN1CCC(COc2nc3cc(Cl)ccc3c3c2CCCCN3)CC1,inhibition,[1],0%
same,inhibition,[2],98%
CCCCCN1CCC(COc2nc3ccccc3c3c2CCCN3)CC1,inhibition,[1],51%
same,inhibition,[2],100%
same,pKi,[3],7.90
COC(=O)C(c1ccccc1)C1CCCCN1 (centres undefined) [METHYLPHENIDATE],Symptoms,Mus musculus [38],"Hyperactivity, irritability, stereotypy"
